Laboratory results reported in the EternaBench riboswitch data.

Tested on: MS2 coat protein
Assay: apparent Kd, MS2 coat protein; higher = weaker binding; RNA-MaP array; FMN 200 µM where present
Procedure, shortened: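 SNAP-549-labelled MS2 coat protein, doubled from 0.7 or 1.5 nM to 3 µM, was titrated over designs transcribed by stalled E. coli RNA polymerase on Illumina sequencing-chip clusters. Titrations were run without and then with constant ligand in 100 mM Tris-HCl pH 7.5, 80 mM KCl, 4 mM MgCl2, BSA, DTT, yeast tRNA and Tween-20. The apparent Kd is the median of filtered per-cluster fits to green signal normalised to red-channel RNA signal and control-cluster median Fmax.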

[1] = designed as: OFF switch for flavin mononucleotide, no ligand
[2] = ligand present: flavin mononucleotide, designed as: OFF switch for flavin mononucleotide
[3] = designed as: ON switch for flavin mononucleotide, no ligand
[4] = ligand present: flavin mononucleotide, designed as: ON switch for flavin mononucleotide

| Sequence | apparent Kd [1] [nM] | apparent Kd [2] [nM] | apparent Kd [3] [nM] | apparent Kd [4] [nM] |
| --- | --- | --- | --- | --- |
| AAAACUCACGUAGGAUAUCAUUCCUUAAGGUAGUGAGAAGGACGUGACUACAUGUCCUUGAACAUGAGGAUCACCCAUGUAGGC | 49.5 | 55.4 | – | – |
| GUGCCUAACUAGAAGGCCGUAUGCAAAGCAUACGGAGGAUAUGGGUUCCGGAAACGGACAUGAGGAUCACCCAUGUGGCACAAA | – | – | 80.4 | 10.6 |
| CGGCGCUGUCGAGAGGAUAUGCGGUGAUGGACAUGAGGAUCACCCAUGUUAGCGAUAGCAUCACGGUAGAAGGCUCUACGGCUGC | – | – | 12 | 11.3 |
| UCCUGAUUGAGAGGUAGGAGUGGUAGAAGGCGACCGGUGCCAGAUGACAUGAGGAUCACCCAUGUCGAGGAUAUACCACUGAAU | 7.38 | 12.4 | – | – |
| CGUCCGUGGGUAGUGAUCGUACAUGAGGAUCACCCAUGUGAGAAGGAUAUGCAUGCACAUGGACAGCAGAAGGUCUCAUAACAA | 69.4 | 353 | – | – |
| UCGACCAGCGCCAGUCAAACAUGAGGAUCACCCAUGUACUCCAGAAGGCCGCCCAAGAACGGAGUGGAGGAUAUGGAGGUUCUC | – | – | 43.2 | 36.7 |
| UUAAAUCAUGUAGGAUAUGCAUGGCGAAGCUACGCAGAAGGACAUGAGGAUCACCCAUGUUCUGGCUACCGAGUACGGUGGCAA | 20.5 | 81.2 | – | – |
| GGUACCUUCACAGGAUAUGCUAUCCUUUGGGUAGCAGAAGGGUGAUACAUGAGGAUCACCCAUGUGGUGCCAGGGCGUGAGCCC | – | – | 1090 | 305 |
| GCGUUCUUGUAGAAGGUACUUUCAACAUCUUAUAAACGCUAGACACAUGAGGAUCACCCAUGUUGUAAGGAUAUACAUGAACGC | – | – | 11.3 | 10.9 |
| UCCAACCCUGUGAGGAUAUCGUCCAUUUUUUGUUCCGAGAAGGCACAUGAGGAUCACCCAUGUUUUUUAUUUUU | 28.1 | 93.7 | – | – |
| GCCUUACUGGUCAGGAUAUACAUUUGUUACUCUUUGUAGAAGGGACAUGAGGAUCACCCAUGUACAUUACAUUC | 20.8 | 27.2 | – | – |
| UUGCGGGAUUGAGGAUAUUGAGUACAUAUGUUUAACAUGAGGAUCACCCAUGUGGGUUGCGGUAUCGAGAAGGUAACUUACUAC | – | – | 95.8 | 104 |
| AAAAGGAUCUAACACGACGGGUCACCAGAAGGGACAUUGGCACAUGAGGAUCACCCAUGUCUAGGUCAGGAUAUGGGAUCAAGA | – | – | 72.3 | 10.4 |
| UUUUACAUAGGAUAUAGUUUGUUGUACAUGAGGAUCACCCAUGUUUUUGGUUGUGCUUUUCUAGAAGGAUGUUUCU | 47.7 | 41.7 | – | – |
| CUAGCAUACCGAGGAUAUUCAUAUAAUAAAUAAACAUGAGGAUCACCCAUGUGGCGAAAGCCUAGGGAGAAGGCGGAAUGCUAA | – | – | 185 | 24.8 |
| UGAGCAUGAGGAUAUACAAGGCGUGCGUGAGCACGAGGUUUACAUGAGGAUCACCCAUGUAGAAGGCAUGUUCU | 19.1 | 39.8 | – | – |
| AUCAGCUCGUCAGGAUAUACCUCACUGCGUCAGCAGUGUGGUAAGAUCACAUGAGGAUCACCCAUGUAGAAGGGACGAGCUGAU | 6.44 | 6.19 | – | – |
| UGUGUUGCGCAGGAUAUGCUGGACAUGAGAGCUGCAGAAGGGCGAACAUGAGGAUCACCCAUGUUUUCCUCGGC | 14.1 | 14.6 | – | – |
| CUGGUUCUCGUAGGAUAUGUAGGAUAUGCCUACAUGAGGAUCACCCAUGUUCGCAUGGCAGAAGGACAGAAGGACGAUCACCAG | – | – | 55.6 | 15.4 |
| UUGUAAUGAUUAGGAUAUUAUUAAUAGAACUUUAUGAUAUACAUGAGGAUCACCCAUGUUACUUAUAAGAAGGAAUCGUAUUAU | 21.2 | 16.8 | – | – |
| GCUGCGCGAGGAUAUGCGGUUUGUGCUUUGGCCCAUGGCGUACAUGAGGAUCACCCAUGUAGAAGGCGUGUGGG | 13.5 | 13.8 | – | – |
| CGGCAAGUCGUAGGAUAUGGUGAUGUACAUGAGGAUCACCCAUGUCCGUCUUCUCUCACAAGAUGCCAGAAGGGCGACUUCCGG | – | – | 829 | 340 |
| AGUGUCGGCACAGGAUAUGAGAUGCCGGCAGACAUGAGGAUCACCCAUGUAAGCGAACCGGGCAGUCAGAAGGGUGAUCGACGA | – | – | 161 | 29.7 |
| GCCAUCGCAUGAGGAUAUGCUCCCGUUUCGGGAGCAGAAGGCAUGUGAUAACACAUGAGGAUCACCCAUGUAGUUAAGAUGGCA | – | – | 5.31 | 4.45 |

| Sequence | apparent Kd [1] [nM] | apparent Kd [2] [nM] | apparent Kd [3] [nM] | apparent Kd [4] [nM] |
| --- | --- | --- | --- | --- |
| CUGUCGAUAUCAGGAUAUCGUUUACAUACAUGAGGAUCACCCAUGUUGACAUGGAGCAUAAUUUGCGAGAAGGGAUAACGAUAG | – | – | 23.5 | 14.3 |
| AAUAACAGAGGAUAUACUGUUUUAUGUGUUUGUUGUUUUGAACAUGAGGAUCACCCAUGUAGAAGGCUGAAUGA | 28.1 | 25.9 | – | – |
| ACAUUUAAUACAGGAUAUGUUAGUAUACAGUUGAUUGGUUAUUACAUUAUAACAGAAGGGUAGAACAUGAGGAUCACCCAUGUA | – | – | 153 | 73.2 |
| CCGGAGACGGGUAGCCUGACAUGAGGAUCACCCAUGUGAUCCAAGGAUAUGGAUCCUAAUUGGAUCCAGAAGGUGGUUGGCUAC | – | – | 376 | 371 |
| AAUCCACAUGAGGAUCACCCAUGUCAGGAUAUGGUGACGCGGGUUUCGGUGCGUGUUGCCAGAAGGGACGGCUG | 27 | 46.7 | – | – |
| CAUUAUUAUCGAGGAUAUCCUAUUGAAAUUCUGGGAGAAGGCGGACUCAACAUGAGGAUCACCCAUGUGAGACGGAUGCUAGGG | 20.2 | 15.8 | – | – |
| GCCAUCGCAUGAGGAUAUGGCACCGUUUCGGUGCCAGAAGGCAUGUCAAAUGACAUGAGGAUCACCCAUGUAGUUAAGGUGGCA | – | – | 225 | 14.9 |
| UCUCGACAUGAGGAUCACCCAUGUCAGGAUAUUGUGUUUGAGGUUUUUUACCUUUUGACAAGAAGGGAUGUGUG | – | 30.4 | – | – |
| UUGUUAUAUGUAGGAUAUGCAUAUUAUUAUUAUGCAGAAGGACAUGAGGAUCACCCAUGUAUAUUGUUAUUAUAUAUUAUAUAU | 24.2 | 32.5 | – | – |
| AAAUAGUCAGGAUAUACAUGAGGAUCACCCAUGUAAACUUUUAGUUUAAUUUGAAUGUGUAGAAGGGACAUUAA | 28.1 | 33 | – | – |
| GGACAUGAGGAUCACCCAUGUCGAACAUGAGGAUCACCCAUGUAGGAUAUGCUACUCAAAGAGUAGCAGAAGGACAUGUGCCUU | 53.7 | 51.2 | – | – |
| CGAUUGACGUAGAAGGGACUUAAGGGACAAAGCAUGCGAACGGACGGACAUGAGGAUCACCCAUGUCAGGAUAUACGUUCAUUU | 5.27 | 6 | – | – |
| UUGGACGUCGUAGGAUAUGUAGGAUAUUCCUACAUGAGGAUCACCCAUGUUGACAUGGAAGAAGGACAGAAGGAGGAUGUCCAU | – | – | 303 | 7.18 |
| GGAUCGAAUGUGAGGAUAUACCUAUGGAUACAUAGGUAGAAGGCACAUGAGGAUCACCCAUGUUCCUACGGUCC | 81.7 | 680 | – | – |
| UGGUACAUGGGAGGAUAUGGGUUGAUAACAUGAGGAUCACCCAUGUUAAAUAUCCCGAGAGGGAACUAGAAGGCCCAUGUACCU | – | – | 643 | 46 |
| GUGAGGUAAGGAUAUAGUAGUGAAGGUAAAAUAUGAGAAUGCUAGAAGGUACAUGAGGAUCACCCAUGUUAGGG | 211 | 203 | – | – |
| CGCGAAAACAUAGGAUAUUGUUACAUGAGGAUCACCCAUGUCAACCAUGUAGCUCGAAUUGUUGUCAAGAAGGAUGAGGUCGCG | – | – | 18.4 | 22 |
| AAAAGACAUGAGGAUCACCCAUGUAAAAACGUGGGAGGAUAUGUAUGGAAACCAGACUGUACAGAAGGCCUUUGUC | – | – | 138 | 164 |
| GAUUAUAAGUAAGGAUAUGUAUAUGAAACAUAUACAGAAGGUACAUGAGGAUCACCCAUGUUCUUGCAGCGUGAAUAUGUAAUC | 19.1 | 28.5 | – | – |
| UGCCAUUACAUGAGGAUCACCCAUGUUCGCUAUGCGGGCUCGCAGGAUAUCCUCGCAGAUAAAGAGGAGAAGGGUGAUCCCGAC | – | – | 48 | 28.9 |
| UUGUUAUAUGUAGGAUAUGCAUAUUAUUAUUAUGCAGAAGGACAUGAGGAUCACCCAUGUAUAUUAUUGUUAUAUGUUAUAUAU | 23 | 25.4 | – | – |
| UCAUGAAGGACAGGAUAUGGACAUGAGGAUCACCCAUGUACAUGGGAUUAUAUACUGAAUUUAUACUAGAAGGGUUACAUAAAU | 44.7 | 30.2 | – | – |
| AUCUCGUCAGGAUAUCCUAGUAAUUGUUUCAUAUUUACGAUGGAGAAGGGACAUGAGGAUCACCCAUGUUGGUC | 64.4 | 144 | – | – |
| CAUUAAUUCAUUAUAGUAAUUUUACAGGAUAUGUAACAUGAGGAUCACCCAUGUAUUCUUGGUUAACAGAAGGGUAUUACUUGU | 19.3 | 29.7 | – | – |
